Sampled rows, rich in hits. Any-hit rate of the full collection: about 1.1%.
G6PDH counter = L. mesenteroides G6PDH inhibitors, counter-screen for G6PDH-coupled screening assays, biochemical, Leuconostoc mesenteroides enzyme; Purified L. mesenteroides G6PDH, diaphorase/resazurin coupled fluorescence, 45 min; AID 1020, 2008; inhibition, % at 5 µM; 200,000 compounds, 0.12% hits; in the data active = inhibition above about 50%
Diaphorase act = compounds boosting diaphorase resazurin reduction – biochemical, uHTS, resorufin fluorescence, counter-screen for diaphorase-coupled primary assays, primary screen. Diaphorase/resazurin coupled assay, 16 min; stronger effect = higher value; 1 = vehicle wells, 0 = NADH-free wells. activation factor at 20 µM. 190,000 compounds, 0.005% hits. AID 1229, 2008;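 active = diaphorase activity raised at least twofold by the compound at 20 µM; inactive = activation factor below 2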
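Material: Clostridium kluyveri diaphorase, purified enzyme; Quantity: enzyme 0.07 U/mL final; Medium: HEPES pH 7.4 buffer with MgCl2 and Tween 20; Dosing: single compound dose of 20 µM, 1% DMSO final; Schedule: 16 min reaction at room temperature; Measured by: red resorufin fluorescence at 544/590 nm excitation/emission.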
PMI act hi M6P = human PMI activators, high substrate, primary screen, biochemical, fluorescence intensity, near-saturating mannose 6-phosphate; Mannose-6-phosphate isomerase (Homo sapiens), P34949; coupled PMI enzyme assay, resazurin fluorescence, 20 min; stronger effect = higher value; 1 = untreated enzyme, 0 = substrate-free blank; activation factor at 20 µM; 190,000 compounds, 0.34% hits; AID 1216, 2008;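 active = activation factor of 2 or more at 20 µM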
Target sequence (P34949 whole entry, looked up): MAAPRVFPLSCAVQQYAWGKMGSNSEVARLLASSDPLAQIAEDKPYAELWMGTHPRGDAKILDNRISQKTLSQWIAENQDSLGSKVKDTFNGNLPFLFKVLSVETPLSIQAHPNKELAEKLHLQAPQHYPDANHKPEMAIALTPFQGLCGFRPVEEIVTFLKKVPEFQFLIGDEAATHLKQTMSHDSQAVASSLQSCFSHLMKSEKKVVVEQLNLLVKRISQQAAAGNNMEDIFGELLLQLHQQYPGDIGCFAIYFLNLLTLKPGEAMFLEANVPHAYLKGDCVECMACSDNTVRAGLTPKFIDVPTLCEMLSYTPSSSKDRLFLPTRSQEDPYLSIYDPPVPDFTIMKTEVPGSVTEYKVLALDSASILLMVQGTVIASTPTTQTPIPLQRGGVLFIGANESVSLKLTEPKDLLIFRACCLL
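Test system: human phosphomannose isomerase with PGI, G6PDH, diaphorase coupling enzymes; Amount: PMI at 15 ng/mL final; Reagent: Mannose-6-phosphate 1.0 mM (near-saturating) plus 0.22 mM NADP+; Timing: 20 min, room temperature; Technique: resorufin fluorescence at Ex 544/Em 590 nm; Dosing: 20 µM single dose.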
PMI activator = activators of human PMI, primary screen, biochemical, fluorescence intensity, near-Km mannose 6-phosphate; purified human PMI, coupled resazurin fluorescence, 20 min; stronger effect = higher value; 1 = vehicle control, 0 substrate-free wells; activation factor at 20 µM; 190,000 compounds, 0.005% hits; Mannose-6-phosphate isomerase (Homo sapiens), P34949;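 active = activation factor of 2 or more at 20 µM, relative to plate controls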
Redox H2O2 prof = compounds producing H2O2 with reducing agent – biochemical, NIH compound library profiling, artefact control for MLSCN library redox annotation, primary screen; activation, % at 10 µM; 200,000 compounds, 0.03% hits; DTT-dependent redox cycling H2O2, phenol red/HRP absorbance; 100% = 100 µM peroxide control, 0% = buffer;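 active = activation of at least 50% relative to the plate's high and low controls in the primary single-dose screen; inactive = activation below 50%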;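 note: compound incubated with DTT at 0.8 mM final as the reducing agent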
Diaphorase inh = diaphorase inhibitors and chemical oxidizers, primary screen, counter-screen for diaphorase-coupled primary assays, biochemical, uHTS, resorufin fluorescence; 190,000 compounds, 0.69% hits; inhibition, % at 20 µM; diaphorase resazurin-to-resorufin fluorescence, NADH, 16 min; bacterial (C. kluyveri) enzyme, not human;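 active = primary screen inhibition at 20 µM above a set limit, cut at about 50% in these data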;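 note: plate controls were DMSO with full reaction for no effect and wells lacking NADH for full effect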
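Detection: fluorescence of resorufin formed from resazurin, Ex 544/Em 590 nm; test system: Clostridium kluyveri diaphorase enzyme; amount: 0.14 U/mL diaphorase, enzyme working solution; times: 16-min room-temperature incubation before reading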
Numbers without * were called inactive.

SMILES	G6PDH counter	Diaphorase act	PMI act hi M6P	PMI activator	Redox H2O2 prof	Diaphorase inh
Oc1ccc(Cl)cc1C=Nc1ccccc1Br	9	0.8	0.9	0.9	0	17
CC(=O)N1CCC2(CC1)C/C(=N\NC(=S)Nc1ccc(C)cc1)c1cc(O)ccc1O2	1	0.5	0.9	0.8	-2	54*
Cc1cccc(N2CCN(Cc3cn(C)nc3-c3ccccc3F)CC2)n1	6	1	1	1	-1	5
COc1cccc(/C=N/N2CCOCC2)c1O	2	0.8	1	1	0	20
CC(C)(C)c1nc2c(Br)cc(Br)cc2c(=O)o1	-6	0.9	0.9	0.9	-1	9
O=[N+]([O-])c1cc(CN2CCN(c3ccccc3)CC2)c(O)c2ncccc12	62*	0.9	0.6	1	0	10
CC(=O)c1c(N2CCCC2)[nH]c(-c2ccccc2)nc1=S	7	0.8	0.9	0.9	0	22
O=C(CCNC(=O)Cn1ccc2ccccc2c1=O)NCCc1ccccc1Cl	27	1	1	0.9	0	4
Cc1ccccc1NCc1ccc(O)c2ncccc12	26	0.1	0.2	0.4	0	92*
Cc1nc(C(=O)N2CCc3c([nH]c4ccccc34)C2c2cc(F)ccc2F)cs1 (stereo unspecified)	14	1	0.8	0.8	-2	2
CS(=O)(=O)Nc1ccc(OCc2ccccc2)cc1	-3	0.9	1	1	0	14
Cc1cc(/C=C2/C(=N)N3C(=NC2=O)SN=C3S(C)(=O)=O)c(C)n1-c1ccccc1F	6	0.9	1.7	1.6	0	13
CC(=O)N(C)C1=C(N2CCOCC2)C(=O)c2ccccc2C1=O	55*	0.5	0.7	0.7	-4	49
Cc1ccc(Cl)cc1NC1=C/C(=N\S(=O)(=O)c2cccs2)c2ccccc2C1=O	54*	0.7	0.8	0.7	0	30
COC(=O)c1cn(C(=O)/C=C/c2ccc(OC)c(OC)c2)c2ccccc12	8	0.8	0.9	0.9	0	23
COc1ccc(-n2nc3cc(C)c(NC(C)=O)cc3n2)cc1	12	1	0.9	1	0	-3
CCc1nc2oc3cc(OC)ccc3c(=O)c2c(=O)n1-c1ccccc1	0	0.9	1	0.9	0	10
Cc1cccc(NCc2ccc(O)c3ncccc23)c1	36	0.2	0.3	0.6	0	78*
O=[N+]([O-])c1cc(CN2CCOCC2)c2cccnc2c1O	55*	0.5	0.6	0.9	-1	45
COc1ccc(CC(=O)OCC(=O)NCc2ccccc2Cl)cc1OC	4	0.9	1	1	0	6
COc1ccc(OC)c(C2CC(=O)N3CN(c4ccccc4F)CSC3=C2C#N)c1 (stereo unspecified)	2	0.6	0.8	0.4	-1	37
CCCn1c(=S)[nH]c2ccccc2c1=O	14	0.8	1	1	0	19
N#CC(C#N)=c1ccc2c(c1)N1C3=C(CCCC3)CC3CCCCC31N=2 (stereo unspecified)	-32	0.2	0.8	0.8	11	76*
CCn1c(CNC(=O)Cc2ccc(OC)cc2)nnc1SCCOc1ccccc1	8	0.9	1	1.1	0	6
Oc1ccc(/C=N/Nc2nc(N3CCCC3)nc(N3CCCC3)n2)cc1O	28	0.3	0.7	0.4	-1	72*
SMILES	G6PDH counter	Diaphorase act	PMI act hi M6P	PMI activator	Redox H2O2 prof	Diaphorase inh
CCn1c(CNC(=O)Cc2ccc(OC)cc2)nnc1SCC(=O)c1ccccc1	17	0.9	2.5*	1.7	1	8
Cc1ccc(C)c(NC(=O)/C(C#N)=C/c2ccc(Sc3nncn3C)c([N+](=O)[O-])c2)c1	9	0.9	0.8	0.9	0	9
O=C(O)C1Nc2c(O)cccc2C2C=CCC12 (stereo unspecified)	24	0.2	0.9	0.6	1	78*
CC(=O)/C(=N\Nc1ccc(Cl)cc1)Sc1nnc(-c2ccccc2)n1-c1ccccc1	-17	0.9	2*	1.4	1	14
CCOC(=O)C1=C(Cc2ccc(C)cc2)C(=O)c2ccccc2C1=O	54*	0.6	1.5	1.2	0	40
FC(F)c1nc2ccccc2[nH]1	12	0.9	1	1	0	11
CC(C)(C)C1=CC(=O)C(N2CCOCC2)=CC1=O	55*	0.7	0.3	0.9	0	32
O=C(CSC(=S)N1CCCC1)c1cc(Br)cc(Br)c1O	16	0.6	1.1	0.7	-2	35
S=C1NC2(CCCCC2)Nc2ccccc21	4	0.9	2.5*	1.7	-1	11
O=C(COC(=O)c1cc(S(=O)(=O)N2CCc3ccccc3C2)ccc1Cl)NCc1ccco1	1	0.5	1.3	1	0	52*
CCc1ccc2c(c1)c(N=NC1=NC(=O)CS1)c(O)n2CC	7	0.2	1.1	1.1	1	79*
CCc1cc2c(=O)n(CCC(C)C)c(=S)[nH]c2s1	-6	0.4	1.1	1.1	-1	56*
CCC(C)C1=CC(=Nc2c(C)n(C)n(-c3ccccc3)c2=O)C=C(C(C)CC)C1=O (stereo unspecified)	-4	0.3	0.4	0.5	1	68*
CCOc1ccc(N2CSC3=C(C#N)C(c4ccco4)CC(=O)N3C2)cc1 (stereo unspecified)	23	0.6	1.6	1.3	0	42
CCCCC(=O)Nc1ccc(Br)cc1C(=O)O	-2	1	1.3	1.1	4	4

Compound activity from PubChem BioAssay.
